Published values collected from several papers.
Compare with care: the assays were run in different laboratories.
Target: Receptor-interacting serine/threonine-protein kinase 2 (RIPK2, Homo sapiens, UniProt O43353)

Cn1cc(-c2cc(F)cc(N3CCn4c(cc5c4CCCC5)C3=O)c2CO)cc(Nc2ccc(N3CCN(C4COC4)CC3)cn2)c1=O  inhibition (enzyme activity; inhibitor; 0.1 µM): -5%
COc1ncccc1-c1cnn2ccc(N3CCN(C(=O)OC(C)C)CC3)nc12  remaining binding (binding; competition with immobilised ligand; 1 µM): 51%
Nc1ncc(-c2nc(N3CCOCC3)nc(N3CCOCC3)n2)c(C(F)F)n1  remaining binding (binding; competition with immobilised ligand; 10 µM): 100%
Cc1nn(C)cc1-c1nc2c(N3CCN(Cc4ccc(Cl)cc4)CC3)c(Cl)cnc2[nH]1  remaining binding (binding; competition with immobilised ligand; 1 µM): 100%
Cn1cc(-c2cccc(N3CCc4c(sc5c4CC(C)(C)C5)C3=O)c2CO)cc(Nc2ccncn2)c1=O  inhibition (enzyme activity; inhibitor; 1 µM): 1%
N#CC1(c2ccccn2)CCN(Cc2cc(C(=O)O)c(=O)n3ccccc23)CC1  remaining binding (cell-free assay; competition with immobilised ligand; 1 µM): 92%
O=c1[nH]c2ccccc2n1C1CCN(Cc2ccc(-c3[nH]c4cc5ncnc5cc4nc3-c3ccccc3)cc2)CC1  remaining signal (cell-free assay; 0.5 µM): 89.2%
Cn1cncc1[C@@](O)(COc1ccc(C#N)cc1-c1ccc(OC(F)(F)F)cc1)c1ccc(C#N)cc1  remaining binding (cell-free assay; competition with immobilised ligand; 1 µM): 100%
CC(C)(C)c1cc(C=C(C#N)C#N)cc(Br)c1O  remaining activity (enzyme activity; inhibitor; 0.5 µM): 32.8%
